Results gathered from unrelated publications.
Lines come from different studies, so protocols differ.
Target: Serine/threonine-protein kinase Sgk1 (SGK1, Homo sapiens, UniProt O00141)

`Fc1cccc(-n2cnc3c(NCc4nc5c(F)c(F)ccc5[nH]4)nc(N4CCOCC4)nc32)c1` has a binding vs control of 24% (binding, competition with immobilised ligand; 10 µM).
`O=C1Nc2ccc(Cl)cc2C1=Cc1cc(Cl)c(O)c(Cl)c1` has a remaining signal of 91.3% (cell-free assay; 0.5 µM).
`O=C(N1CCS(=O)(=O)CC1)N1C[C@H](c2ccc(OC(F)(F)F)cc2)C[C@H](c2nc(C3CC3)no2)C1` has a remaining binding of 91% (cell-free assay, competition with immobilised ligand; 1 µM).
With `CCN(CC)CCNC(=O)c1c(C)[nH]c(/C=C2\C(=O)Nc3ccc(F)cc32)c1C` the inhibition was 86% (enzyme activity, inhibitor; 10 µM).
`CC1=C(C#N)C(c2ccc3c(c2)c(NC(=O)c2ccccc2C)nn3C)C(C#N)=C(C)N1` gave a remaining binding of 89% (cell-free assay, competition with immobilised ligand; 1 µM).
With `FC(F)(F)Oc1cccc(-c2cnc3ccc(-c4ccncc4)nn23)c1` the activity vs control was 103% (enzyme activity, inhibitor, radiometric; 1 µM).
`Cn1c(=O)n(-c2ccc(C(C)(C)C#N)cc2)c2c3cc(-c4cnc5ccccc5c4)ccc3ncc21` has a remaining activity of 98% (enzyme activity, inhibitor; 10 µM).
With `CCCOc1ccc(OC)c(F)c1C(=O)c1ccc(C(=O)N[C@@H]2CNC[C@H]2NC(=O)c2ccc3[nH]ncc3c2)cc1` the remaining activity was 34% (enzyme activity, inhibitor; 0.75 µM).
`Nc1ncnc2n[nH]c(Nc3ccc(F)cc3)c12` has a remaining signal of 91.5% (cell-free assay; 0.5 µM).
For `O=C(Nc1cnn(-c2csc(C(=O)NC3COC3)c2)c1)Nc1ccccc1Cl`, the remaining activity was 93.7% (enzyme activity, inhibitor; 5 µM).
With `CNC(=O)c1cc(Oc2ccc(NC(=O)Nc3ccc(Cl)c(C(F)(F)F)c3)cc2)ccn1` the inhibition was -15% (enzyme activity, inhibitor; 0.3 µM).
`COc1cc(Nc2cnc(C#N)c(O[C@H](C)CN(C)C)n2)ncc1-c1cnn(C)c1` has a remaining activity of 79% (enzyme activity, inhibitor, radiometric; 1 µM).
For `COc1cc2ncnc(Nc3ccc(Oc4ccccc4)c(C)c3C)c2cc1OC`, the inhibition was 0% (enzyme activity, inhibitor; 1 µM).
`CCN(CC)c1ccc(C2=NNC(=O)CC2C)cc1[N+](=O)[O-]` (centres unmarked) gave a remaining activity of 100% (enzyme activity, inhibitor; 10 µM).
With `O=C(Nc1cnn(-c2csc(C(=O)NC3COC3)c2)c1)Nc1c(F)cccc1Cl` the remaining activity was 95.4% (enzyme activity, inhibitor; 5 µM).
With `Cc1ccc(Nc2nccc(N(C)c3ccc4c(C)n(C)nc4c3)n2)cc1S(N)(=O)=O` the inhibition was -14% (enzyme activity, inhibitor; 0.3 µM).
`CNCc1ccc(-c2cc(-c3nc(-c4ccc(S(=O)(=O)C(C)C)cc4)cnc3N)on2)cc1` has an inhibition of 0% (enzyme activity, inhibitor; 0.4 µM).
The remaining binding of `CO[C@@H](C)c1c(Nc2ccc([C@@H](N(C)C(=O)C3CCS(=O)(=O)CC3)C(F)(F)F)cc2)cnc2cc(Cl)nn12` is reported as 89% (cell-free assay, competition with immobilised ligand; 1 µM).
`CC(C)(O)[C@H]1CC[C@H](Nc2ccc3ncc(-c4cccc(C(F)(F)F)c4)n3n2)CC1` gave a remaining activity of 99.4% (enzyme activity, inhibitor; 1 µM).
`CC(C)(C)c1nc(-c2cccc(NS(=O)(=O)c3c(F)cccc3F)c2F)c(-c2ccnc(N)n2)s1` gave a remaining activity of 75% (enzyme activity, inhibitor, radiometric; 1 µM).
The inhibition of `CN(c1ncccc1CNc1nc(Nc2ccc3c(c2)CC(=O)N3)ncc1C(F)(F)F)S(C)(=O)=O` is reported as 13.4% (enzyme activity, inhibitor; 1 µM).
With `O=C1CCc2cc(Nc3cc(OC4CCOCC4)c([N+](=O)[O-])cc3Cl)ccc2N1` the remaining binding was 100% (cell-free assay, competition with immobilised ligand; 1 µM).
`Nc1nc(Nc2ccccc2)sc1C(=O)c1c(F)cccc1F` gave a remaining activity of 98% (enzyme activity, inhibitor; 10 µM).
`CCC(=N\O)/C(C)=C/c1ccc(F)cc1` has a remaining binding of 89% (cell-free assay, competition with immobilised ligand; 1 µM).
The activity vs control of `COc1cc(/C=C/C(=O)CC(=O)/C=C/c2ccc(O)c(OC)c2)ccc1O` is reported as 82% (enzyme activity, inhibitor; 1 µM).
`Nc1nc(NC2CCCCC2)sc1C(=O)c1ccccc1` gave a remaining activity of 81% (enzyme activity, inhibitor; 10 µM).
For `CN1CC(Oc2cnc(C#N)cc2-c2ccn3nc(NC(=O)C4CC4)cc3c2)C1`, the inhibition was 3% (enzyme activity, inhibitor; 1 µM).
With `CN(C)C1CCN(CC#Cc2nn(C3CCCC3)c3nc(NCc4ccccc4)ncc23)C1` (centres unmarked) the inhibition was 20% (enzyme activity, inhibitor, FRET; 10 µM).
The remaining activity of `COc1cc(Cl)c(C(=O)N[C@@H](CN[C@H]2CC[C@@H](N)CC2)Cc2ccc(C#N)cc2)cc1-c1ccc(CN[C@H](C)c2ccc(C)cc2)o1` is reported as 94% (enzyme activity, inhibitor; 1 µM).
`CCOCCn1cc(C(=O)Nc2ccc(-n3nc(-c4cccnc4)cc3C(F)(F)F)cn2)ccc1=O` gave a remaining binding of 83% (cell-free assay, competition with immobilised ligand; 1 µM).
With `CC/C(=N\NC(=O)C(C)Nc1ccccc1)c1ccc(O)c(C)c1O` (centres unmarked) the inhibition was 44.6% (enzyme activity, inhibitor; 0.1 µM).
The remaining binding of `COc1cc(-c2cn(C3CCc4ccccc4N(CC(F)(F)F)C3=O)nn2)ccc1-n1ccc(C)n1` (centres unmarked) is reported as 88% (cell-free assay, competition with immobilised ligand; 1 µM).
The remaining signal of `CC[C@H](CO)Nc1nc(NCc2ccccc2)c2ncn(C(C)C)c2n1` is reported as 120% (cell-free assay; 0.5 µM).
`CC(=O)C1=C(C)N(c2cccc(C(F)(F)F)c2)C(=O)N[C@@H]1c1ccc(C#N)nc1` gave a remaining binding of 100% (cell-free assay, competition with immobilised ligand; 1 µM).
For `Cc1cc(NC(=O)c2cccc3cc(-c4cccc5[nH]nc(N)c45)ccc23)ccc1F`, the activity vs control was 87% (enzyme activity, inhibitor; 0.1 µM).
